The results in this text go back to BindingDB's records for doi:10.1021/np2003066 (The University of Montana, 2011).

Interleukin-1 beta, sequence (P01584 117-269 limits assumed): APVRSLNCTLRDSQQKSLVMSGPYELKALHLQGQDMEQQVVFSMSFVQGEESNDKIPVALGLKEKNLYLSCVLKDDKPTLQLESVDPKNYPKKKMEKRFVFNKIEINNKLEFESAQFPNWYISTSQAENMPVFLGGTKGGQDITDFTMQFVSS

The target in the assay is Interleukin-1 beta (Homo sapiens, UniProt P01584). Put plainly: Induction of IL-1 beta production in LPS-induced human THP-1 cells by ELISA. In outline:
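THP-1 cells were differentiated with PMA (1 μg/mL) for 24 h, scraped, pelleted and resuspended at 1.0 × 10^6 cells/mL. They were exposed together to test inhibitor, LPS [20 ng/mL] and TiO2 nanowires (100 μg/ml) for 24 h at 37 °C in a CO2 incubator. IL-1β released was measured by DuoSet ELISA, and IC50 was derived from the post-exposure IL-1β levels.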
The term IC50 denotes the midpoint of a concentration-inhibition curve. A high value points to weaker potency in that assay. `CC(=O)N[C@@H](Cc1ccc(O)cc1)C(=O)N[C@H](C(=O)N[C@@H](C)C(=O)N[C@H](C=O)CC(=O)O)C(C)C` showed an IC50 of 2 µM. Under `C=C1[C@@]2(C)C[C@H]3[C@]4(C)CCC(=O)C(C)(C)[C@H]4CC[C@]3(C)[C@]1(C(=O)OC)C(=O)[C@@](C)(O)C2=O` stands 15.5 µM. Regarding `C=C1[C@@]2(C)C[C@H]3[C@]4(C)CC[C@@H](O)C(C)(C)[C@H]4CC[C@]3(C)[C@]1(C(=O)OC)C(=O)[C@@](C)(O)C2=O`, the IC50 worked out at 2.7 µM. This IC50 is about 5.7-fold lower than that of the molecule before. Under `C=C1[C@@]2(C)C[C@@H]3[C@](C)(CC=C4C(C)(C)OC(=O)CC[C@]43C)[C@]1(C(=O)OC)C(=O)[C@@](C)(O)C2=O` stands 3.7 µM.

Consider `C=C1[C@@]2(C)C[C@H]3[C@]4(C)CCC(=O)OC(C)(C)[C@@H]4CC[C@]3(C)[C@]1(C(=O)OC)C(=O)[C@@](C)(O)C2=O`, for which the IC50 was 34.3 µM. Under `C=C(C)C1=CC[C@@]2(C)[C@@H](C[C@]3(C)C(=C)[C@@]2(C(=O)OC)C(=O)[C@@](C)(O)C3=O)[C@]1(C)CCC(=O)O` stands 37.8 µM.

Take `C=C1[C@@]2(C)C[C@H]3C(C)=C4CC(=O)OC(C)(C)C4=CC[C@]3(C)[C@]1(C(=O)OC)C(=O)[C@@](C)(O)C2=O` [BERKELEYDIONE]: the half-inhibitory concentration (IC50) amounted to 4.4 µM.
